Screening results from PubChem.
14-3-3 Bad inh – disrupts binding of bovine 14-3-3 zeta to phospho-Bad peptide | inhibition, % at 21.7 µM | hit rate 0.71% among 220,000 | TR-FRET 14-3-3zeta/Dy647-pBad peptide displacement, 1 h | P63103;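 active = inhibition above about 70%, limit read from the data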
Target sequence (P63103 whole entry, looked up): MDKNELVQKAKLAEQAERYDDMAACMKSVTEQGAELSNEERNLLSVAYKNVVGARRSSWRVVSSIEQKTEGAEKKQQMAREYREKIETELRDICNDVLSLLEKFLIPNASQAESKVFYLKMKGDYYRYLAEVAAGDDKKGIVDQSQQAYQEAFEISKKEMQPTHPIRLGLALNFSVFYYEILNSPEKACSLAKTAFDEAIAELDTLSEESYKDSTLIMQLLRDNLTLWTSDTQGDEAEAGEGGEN
Biofilm kill mix – mixture kills Candida albicans biofilm cells; C. albicans biofilm persisters + clotrimazole, fluorescence viability; primary screen in compound mixtures of four per well; inhibition, % at 7.6 µM; hit rate 0.02% among 120,000; AID 1242;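 active = inhibition above 30.3% in the primary screen of four-compound pools, then above 30% when the compound was retested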;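 also: compounds exposed to preformed 24 h biofilms for 48 h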
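Assay system: C. albicans biofilms / Medium: RPMI/MOPS medium, pH 7.0 / Schedule: biofilm formation 24 h, compound exposure 48 h, 37 °C / Measured by: Alamar Blue fluorescence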
Mcl1 Bid PPI – Mcl-1/Bid interaction inhibition; TR-FRET Mcl-1/Bid-Dy647 peptide binding, 1536-well; Q07820; hit rate 0.97% among 220,000; inhibition, % at 21.7 µM;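 active = compounds that cut the binding signal by more than half at the single screening dose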;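 also: His-tagged Mcl-1 with europium anti-His antibody binding Bid BH3 peptide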
Mcl-1 Bim block – disrupts Bim peptide binding to human Mcl-1 | Q07820 | Bead-based flow cytometry, Bim peptide-Mcl-1 binding | inhibition, % at 10 µM | hit rate 0.1% among 190,000 | AID 1009; in the data active = inhibition above about 40%
Hck-Nef inh – blocks Nef-activated human Hck kinase. Recombinant Hck-YEEI plus Nef, Z-Lyte FRET kinase assay. inhibition, % at 20 µM. hit rate 0.68% among 220,000;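 active = Hck-Nef kinase inhibition above about 50%, limit read from the data; inactive = inhibition below that limit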
Target sequence (P08631 whole entry, looked up): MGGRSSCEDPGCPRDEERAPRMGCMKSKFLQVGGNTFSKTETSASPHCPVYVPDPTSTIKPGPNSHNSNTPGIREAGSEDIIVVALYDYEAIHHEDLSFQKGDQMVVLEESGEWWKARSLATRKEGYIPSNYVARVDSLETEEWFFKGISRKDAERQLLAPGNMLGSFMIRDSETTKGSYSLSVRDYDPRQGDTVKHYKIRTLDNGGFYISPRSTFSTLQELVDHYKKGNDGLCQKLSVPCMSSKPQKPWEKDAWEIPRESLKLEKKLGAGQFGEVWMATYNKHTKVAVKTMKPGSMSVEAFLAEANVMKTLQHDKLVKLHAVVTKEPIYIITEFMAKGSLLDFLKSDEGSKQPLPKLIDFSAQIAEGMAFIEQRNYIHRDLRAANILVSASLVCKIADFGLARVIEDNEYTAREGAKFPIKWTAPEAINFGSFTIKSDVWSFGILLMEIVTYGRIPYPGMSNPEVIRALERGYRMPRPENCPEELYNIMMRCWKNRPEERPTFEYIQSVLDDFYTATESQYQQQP
Mcl1 Noxa PPI – disrupts binding of human Mcl-1 to Noxa peptide; Q07820; TR-FRET Mcl-1/Noxa peptide binding, 2 h; inhibition, % at 21.7 µM; hit rate 1.5% among 220,000;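 active = compounds that cut the protein-peptide binding signal by more than 50% relative to plate controls in a single-dose test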;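 also: His-tagged Mcl-1 with rhodamine Noxa BH3 peptide and terbium anti-His antibody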
Each line names hits and unclear results; the compound was inactive in the other large screens; [ ] = dose if it differs, or a comment. An excerpt weighted towards active compounds, which were near 3.2% of everything screened.

O=C(CSc1nc2ccccc2[nH]1)NCCCn1ccnc1	none (no result: Biofilm kill mix)
O=C(CCC(=O)c1cccs1)Nc1ccc(N2CCCCC2)cc1	Mcl1 Noxa PPI 57.1
O=C1C=C(O)c2cccc(O)c2C1=O	Mcl1 Noxa PPI 60.3 (no result: Mcl-1 Bim block)
COC(CNC(=O)c1cccnc1)OC	none
Cc1nc(C)c(C(=O)NNC(=O)Nc2ccc(Cl)cc2)s1	none (no result: Mcl-1 Bim block)
CCOc1ccc(NC(=S)N(CCN2CCOCC2)Cc2ccc3c(c2)CCCN3CC)cc1	none
CCCCN(CC)CCNc1c(N2CCN(C(=O)OCC)CC2)c(=O)c1=O	Mcl1 Noxa PPI 75.2 (no result: Biofilm kill mix)
CC1(C)N([O-])c2cc([N+](=O)[O-])ccc2[N+]1=O	Mcl1 Noxa PPI 84.6 (no result: Mcl-1 Bim block)
COc1ccc(C(=O)COC(=O)C(CCSC)NS(=O)(=O)c2ccc(Cl)cc2)cc1 (stereo not drawn)	none
CC(C)(C)NC(=O)CSC(=Nc1cccc(F)c1)NC#N	none (no result: Biofilm kill mix)
Cc1cc(NS(=O)(=O)c2ccc(NC(=O)c3cc4cc(Br)ccc4oc3=O)cc2)no1	Mcl1 Bid PPI 57
Cc1cc(NCc2ccccn2)ccc1Br	14-3-3 Bad inh 78.6 (no result: Biofilm kill mix)
CC1(C)Cc2c(sc3ncn4c(=S)[nH]nc4c23)CO1	Mcl1 Noxa PPI 67
CC1CCN(Cc2c(O)ccc3c2O/C(=C\c2ccco2)C3=O)CC1	Mcl1 Noxa PPI 56
O=C1N/C(=C\c2nc3ccccc3s2)c2ccccc21	none (no result: Mcl-1 Bim block)
Cc1cc(C)c(OCC(=O)N(Cc2ccc(N(C)C)cc2)C2CCS(=O)(=O)C2)c(C)c1 (stereo not drawn)	none (no result: Mcl-1 Bim block)
CC(C)=CCc1c(O)ccc2c1OC(c1ccc(O)c(O)c1)CC2=O (stereo not drawn)	none
O=c1oc2cc(O)ccc2cc1-c1nc2c(s1)CCc1ccccc1-2	Mcl1 Noxa PPI 53.6 (no result: Mcl-1 Bim block)
COc1cc(-c2nc3ccc4ccccc4c3c3c2CCC3)cc(OC)c1O	none
CCOC(=O)c1cc(-c2ccc(F)cc2)n(CC(=O)N2CCCC2)c1C	none (no result: Biofilm kill mix)
CCCc1nc2ccccc2c(NC(=O)CN(CC)CC)c1CC	14-3-3 Bad inh 79.9, Mcl1 Bid PPI 61.7
COC(=O)c1ccc(COc2ccc(/C=N/Nc3cccc(C(=O)O)c3)cc2)cc1	none (no result: Mcl-1 Bim block)
CCc1ccc(C(=O)/C=C/NCc2ccc(F)cc2)cc1	Mcl1 Bid PPI 53.3
CCN1CCCC1Cn1cnc2c([nH]c3ccc(OC)cc32)c1=O (stereo not drawn)	none (no result: Mcl-1 Bim block)
Cc1ccc(C)c(N2CCN(c3ccc(N4C(=O)COCC4=O)cc3[N+](=O)[O-])CC2)c1	none
CCN(CC)CCn1nc2c3c(cccc3c1=O)-c1ccccc1-2	Mcl1 Noxa PPI 69.7
CNc1ccc(Br)cc(C(=O)/C=C/c2ccc(Cl)cc2Cl)c1=O	Mcl1 Noxa PPI 92
O=C1C=C(c2ccc(Cl)cc2)OC2(CCCC2)O1	14-3-3 Bad inh 72 (no result: Biofilm kill mix)
C#CCOCCOCCOCCNc1nc(N2CCN(C(=O)[C@H]([C@@H](C)CC)n3cc([C@@H](N)CO)nn3)CC2)nc(N2CCN(C(=O)[C@H]([C@@H](C)CC)n3cc([C@@H](N)CC(C)C)nn3)CC2)n1	Mcl1 Bid PPI 55.8
CCOC(=O)c1nnn(-c2nonc2N)c1CSc1ccc(C)cc1	none (no result: Biofilm kill mix)
C=CCn1c(SCC(=O)c2[nH]c(C)c(C(C)=O)c2C)nnc1-c1ccncc1	none (no result: Biofilm kill mix)
CC(C)NC(=S)N/N=C1\CCCCC1C1CCCCC1 (stereo not drawn)	none (no result: Biofilm kill mix)
O=C(Nc1ccc2ccccc2c1)NC1CCS(=O)(=O)C1 (stereo not drawn)	none
CS(=O)(=O)N1CCN(c2ccccc2NC(=O)c2ccc(-c3ccc(Br)cc3)o2)CC1	none (no result: Biofilm kill mix)
O=C(Nc1ccccc1)NC1CCS(=O)(=O)C1 (stereo not drawn)	Mcl1 Bid PPI 98
CCc1nnc(NS(=O)(=O)c2ccc(NC(=S)NC(=O)/C=C/c3ccc(F)cc3)cc2)s1	Mcl1 Noxa PPI 61
Cn1c(=O)c2ncn(CC(=O)N=Nc3c(O)[nH]c4ccccc34)c2n(C)c1=O	none
COc1ccc(/C=C2\C(=O)N(c3c(Cl)cc(Cl)cc3Cl)N=C2NC(=O)c2cccc([N+](=O)[O-])c2)cc1	Mcl1 Noxa PPI 106.4
CC(=O)c1cnn(-c2c(Cl)cc(Cl)cc2Cl)c1C	none (no result: Mcl-1 Bim block)
Cc1cc(C)nc(NS(=O)(=O)c2ccc(Br)cc2)n1	14-3-3 Bad inh 85 (no result: Biofilm kill mix)
CCCc1cc2c(=O)c(-c3nc4ccccc4s3)c(COCC(=O)O)oc2cc1O	Mcl1 Noxa PPI 73
Cc1ccc2[nH]c(=O)c(C3C(C#N)=C(N)Oc4c3ccc3cccnc43)cc2c1 (stereo not drawn)	Mcl1 Bid PPI 59.6 (no result: Biofilm kill mix)
CCS(=O)(=O)N1Cc2ccccc2CC1C(=O)OCC(=O)N(C(C)C)C(C)C (stereo not drawn)	Mcl1 Noxa PPI 70
O=C(O)C(O)c1ccco1 (stereo not drawn)	Mcl1 Noxa PPI 67
O=C(CCN1CCCCC1c1cccnc1)NCc1ccccc1 (stereo not drawn)	none (no result: Biofilm kill mix)
Cc1cccc(NC(=O)CSc2cc(C)c(C#N)c3nc4ccccc4n23)c1	none (no result: Mcl-1 Bim block)
C#CCOCCOCCOCCNc1nc(N2CCN(C(=O)[C@H](CCCCN)n3cc([C@@H](N)CC(C)C)nn3)CC2)nc(N2CCN(C(=O)[C@H](Cc3cc4ccccc4[nH]3)n3cc([C@@H](N)Cc4ccc(O)cc4)nn3)CC2)n1	Mcl1 Bid PPI 59.9
CCc1cc(C(=O)OC)c(NC(=O)CC2Nc3cc(C)c(C)cc3NC2=O)s1 (stereo not drawn)	none
O=c1nc2c(O)cccn2c2c1c(=O)[nH]c1ccccc12	Mcl1 Noxa PPI 60.6
CCc1cc2cc3c(cc2nc1SCC(=O)Nc1cc(C)on1)OCO3	14-3-3 Bad inh 82 (no result: Biofilm kill mix)
O=C(O)C(O)c1ccccc1 (stereo not drawn)	none (no result: Biofilm kill mix, Hck-Nef inh)
NC(=O)N/N=C(/CCCCCC/C(=N\NC(N)=O)c1ccccc1)c1ccccc1	none (no result: Mcl-1 Bim block)
CC1(c2cccc3ccccc23)NC(=O)N(CC(=O)NC2CCS(=O)(=O)C2)C1=O (stereo not drawn)	Mcl1 Bid PPI 98
Cc1cc(C2=NNC(=NC3CC3)SC2)c(C)n1Cc1ccco1	Mcl-1 Bim block 61
CCCCCCOc1ccc(N2C(=O)CC(N3CCN(CCN=CC4C(=O)CC(C)(C)CC4=O)CC3)C2=O)cc1 (stereo not drawn)	none
Cc1cc(Cl)ccc1NC(=S)NCc1cccs1	none (no result: Biofilm kill mix)
Clc1ccc(-n2cccc2CN2CCc3c([nH]c4ccccc34)C2c2ccccn2)nc1 (stereo not drawn)	none
N=C1/C(=C/c2cccn2Cc2ccc(F)cc2)C(=O)N=C2SC=CN12	none
C=C(C)CN(CC)Cc1c(C(=O)N(C)CCCC)nc2ccccn12	none
COc1ccc(CN2CCN(C3CCOCC3)CC2CCO)c(C)c1C (stereo not drawn)	none
N#CC1=C(N)Oc2c(ccc3cccnc23)C1c1ccccc1 (stereo not drawn)	none (no result: Mcl-1 Bim block)
O=C(CSCc1ccc([N+](=O)[O-])cc1)Nc1ccccc1C(=O)O	none
O=C(Nc1nnc(COc2ccc(Cl)cc2)s1)c1ccco1	none
Cc1ccc(NC(=O)CC2C(=O)NCCN2C(=S)Nc2ccccc2)c(C)c1 (stereo not drawn)	14-3-3 Bad inh 75
Cc1sc2nc(CN3CCN(c4ccc(O)cc4)CC3)[nH]c(=O)c2c1C	Mcl1 Noxa PPI 67.1 (no result: Mcl-1 Bim block)
